Measurements reported in ChEMBL document CHEMBL1135739, “Radiolabeled amino acids for tumor imaging with PET: radiosynthesis and biological evaluation of 2-amino-3-[18F]fluoro-2-methylpropanoic acid and 3-[18F]fluoro-2-methyl-2-(methylamino)propanoic acid” (J Med Chem, 2002).
Where “and” joins values, the source holds several entries; their conditions need not be identical. Equal entries are not always repeated.

Assays:
[1] = species on record: Rattus norvegicus; test: Radioactivity distribution in testis of normal fischer rat after injection of [18F]-fluoro-2-methyl-2-(methylamino)propanoic acid after 5 min.; type: ADME, organism-based; conditions: in vivo
In short: (§1)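 Male Fischer 344 rats (200–250 g), fed ad libitum, under intramuscular ketamine:xylazine anesthesia, got ~85 μCi radiotracer in 0.3 mL sterile water by tail-vein catheter. Groups of four were killed at 5, 30, 60 or 120 min. Dissected tissues were weighed and gamma-counted with dose standards. Counts were decay-corrected and given as %ID/g, mean ± standard error. Tissues were compared by one-way ANOVA.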

[2] = species on record: Rattus norvegicus; test: Radioactivity distribution in heart of normal fischer rat after injection of [18F]-fluoro-2-methyl-2-(methylamino)propanoic acid after 30 min.; type: ADME, organism-based; conditions: in vivo, 0.5 h
In short: (§2)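 Normal male Fischer 344 rats (200–250 g), anesthetized with i.m. ketamine:xylazine (1:1), got ~85 μCi of tracer in 0.3 mL sterile water i.v. via tail-vein catheter. Groups of four were killed at 5, 30, 60 or 120 min. Tissues were weighed and gamma-counted against dose standards, and counts were decay-corrected to %ID/g. Results are mean ± standard error (n = 4), compared by one-way ANOVA.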

[3] = species on record: Rattus norvegicus; test: Radioactivity distribution in muscle of normal fischer rat after injection of [18F]-fluoro-2-methyl-2-(methylamino)propanoic acid after 60 min.; type: ADME, organism-based, Muscle tissue; conditions: in vivo, 1 h
In short: (§3)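 Male Fischer 344 rats (200–250 g), fed ad libitum, anesthetized with intramuscular ketamine:xylazine (1:1, 0.1 mL/100 g). About 85 μCi tracer in 0.3 mL sterile water was given by tail-vein catheter. Groups of four were killed at 5, 30, 60 or 120 min. Tissues were weighed and gamma-counted against dose standards, decay-corrected, and expressed as %ID/g (mean ± standard error).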

[4] = species on record: Rattus norvegicus; test: Radioactivity distribution in pancreas of normal fischer rat after injection of [18F]-fluoro-2-methyl-2-(methylamino)propanoic acid after 30 min.; type: ADME, organism-based; conditions: in vivo, 0.5 h; in short: as §3
[5] = species on record: Rattus norvegicus; test: Radioactivity distribution in kidney of normal fischer rat after injection of [18F]-fluoro-2-methyl-2-(methylamino)propanoic acid after 30 min.; type: ADME, organism-based; conditions: in vivo, 0.5 h; in short: as §2
[6] = species on record: Rattus norvegicus; test: Radioactivity distribution in bone of normal fischer rat after injection of [18F]-fluoro-2-methyl-2-(methylamino)propanoic acid after 120 min.; type: ADME, organism-based, Bone element; conditions: in vivo, 2 h; in short: as §2
[7] = species on record: Rattus norvegicus; test: Radioactivity distribution in lung of normal fischer rat after injection of [18F]-fluoro-2-methyl-2-(methylamino)propanoic acid after 30 min.; type: ADME, organism-based; conditions: in vivo, 0.5 h; in short: as §3
[8] = species on record: Rattus norvegicus; test: Radioactivity distribution in muscle of normal fischer rat after injection of [18F]-fluoro-2-methyl-2-(methylamino)propanoic acid after 5 min.; type: ADME, organism-based, Muscle tissue; conditions: in vivo; in short: as §3
[9] = species on record: Rattus norvegicus; test: Radioactivity distribution in pancreas of normal fischer rat after injection of [18F]-fluoro-2-methyl-2-(methylamino)propanoic acid after 60 min.; type: ADME, organism-based; conditions: in vivo, 1 h; in short: as §3
[10] = species on record: Rattus norvegicus; test: Radioactivity distribution in brain of normal fischer rat after injection of [18F]-fluoro-2-methyl-2-(methylamino)propanoic acid after 120 min.; type: ADME, organism-based; conditions: in vivo, 2 h; in short: as §2
[11] = species on record: Rattus norvegicus; test: Radioactivity distribution in lung of normal fischer rat after injection of [18F]-fluoro-2-methyl-2-(methylamino)propanoic acid after 60 min.; type: ADME, organism-based; conditions: in vivo, 1 h; in short: as §3
[12] = species on record: Rattus norvegicus; test: Radioactivity distribution in kidney of normal fischer rat after injection of [18F]-fluoro-2-methyl-2-(methylamino)propanoic acid after 120 min.; type: ADME, organism-based; conditions: in vivo, 2 h; in short: as §2
[13] = species on record: Rattus norvegicus; test: Radioactivity distribution in brain of normal fischer rat after injection of [18F]-fluoro-2-methyl-2-(methylamino)propanoic acid after 30 min.; type: ADME, organism-based; conditions: in vivo, 0.5 h; in short: as §2
[14] = species on record: Rattus norvegicus; test: Radioactivity distribution in pancreas of normal fischer rat after injection of [18F]-fluoro-2-methyl-2-(methylamino)propanoic acid after 120 min.; type: ADME, organism-based; conditions: in vivo, 2 h; in short: as §3
[15] = species on record: Rattus norvegicus; test: Radioactivity distribution in spleen of normal fischer rat after injection of [18F]-fluoro-2-methyl-2-(methylamino)propanoic acid after 60 min.; type: ADME, organism-based; conditions: in vivo, 1 h; in short: as §1
[16] = species on record: Rattus norvegicus; test: Radioactivity distribution in heart of normal fischer rat after injection of [18F]-fluoro-2-methyl-2-(methylamino)propanoic acid after 5 min.; type: ADME, organism-based; conditions: in vivo; in short: as §2
[17] = species on record: Rattus norvegicus; test: Radioactivity distribution in bone of normal fischer rat after injection of [18F]-fluoro-2-methyl-2-(methylamino)propanoic acid after 30 min.; type: ADME, organism-based, Bone element; conditions: in vivo, 0.5 h; in short: as §2
[18] = species on record: Rattus norvegicus; test: Radioactivity distribution in liver of normal fischer rat after injection of [18F]-fluoro-2-methyl-2-(methylamino)propanoic acid after 60 min.; type: ADME, organism-based; conditions: in vivo, 1 h; in short: as §3
[19] = species on record: Rattus norvegicus; test: Radioactivity distribution in kidney of normal fischer rat after injection of [18F]-fluoro-2-methyl-2-(methylamino)propanoic acid after 5 min.; type: ADME, organism-based; conditions: in vivo; in short: as §2
[20] = species on record: Rattus norvegicus; test: Radioactivity distribution in testis of normal fischer rat after injection of [18F]-fluoro-2-methyl-2-(methylamino)propanoic acid after 60 min.; type: ADME, organism-based; conditions: in vivo, 1 h; in short: as §1
[21] = species on record: Rattus norvegicus; test: Radioactivity distribution in liver of normal fischer rat after injection of [18F]-fluoro-2-methyl-2-(methylamino)propanoic acid after 120 min.; type: ADME, organism-based; conditions: in vivo, 2 h; in short: as §3
[22] = species on record: Rattus norvegicus; test: Radioactivity distribution in muscle of normal fischer rat after injection of [18F]-fluoro-2-methyl-2-(methylamino)propanoic acid after 120 min.; type: ADME, organism-based, Muscle tissue; conditions: in vivo, 2 h; in short: as §3
[23] = species on record: Rattus norvegicus; test: Radioactivity distribution in brain of normal fischer rat after injection of [18F]-fluoro-2-methyl-2-(methylamino)propanoic acid after 5 min.; type: ADME, organism-based; conditions: in vivo; in short: as §2
[24] = species on record: Rattus norvegicus; test: Radioactivity distribution in heart of normal fischer rat after injection of [18F]-fluoro-2-methyl-2-(methylamino)propanoic acid after 120 min.; type: ADME, organism-based; conditions: in vivo, 2 h; in short: as §2

## CNC(C)(C[18F])C(=O)O.Cl (centres undefined)
[1]
  ID/g: 0.17% and 0.19%
[2]
  ID/g: 0.23%
[3]
  ID/g: 0.15% and 0.19%
[4]
  ID/g: 3%
[5]
  ID/g: 4.6%
[6]
  ID/g: 0.2% and 0.19%
[7]
  ID/g: 0.5%
[8]
  ID/g: 0.16% and 0.22%
[9]
  ID/g: 3.24% and 2.42%
[10]
  ID/g: 0.03% and < 0.02%
[11]
  ID/g: 0.38% and 0.26%
[12]
  ID/g: 1.36% and 1.59%
[13]
  ID/g: 0.04%
[14]
  ID/g: 2.88% and 1.74%
[15]
  ID/g: 0.68% and 0.45%
[16]
  ID/g: 0.22% and 0.34%
[17]
  ID/g: 0.32%
[18]
  ID/g: 0.78% and 0.85%
[19]
  ID/g: 8.12% and 9.33%
[20]
  ID/g: 0.08%
[21]
  ID/g: 0.58% and 0.41%
[22]
  ID/g: 0.13% and 0.16%
[23]
  ID/g: 0.04% and < 0.032%
[24]
  ID/g: 0.17% and 0.19%
